The sample as a whole holds a higher share of hits than the screen did.
HCT116 bCat-KO = primary screen for growth suppressors in beta-catenin knockout HCT116 cells (colon tumor, human). HCT116 beta-catenin knockout viability, CellTiter-Glo, 60 h; stronger effect = lower value. AID 818, 2007. 1.5% of 140,000 active. viability, % at 10 µM;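 active means viability at or under a set limit, the compound median less 4 SD, cut at about 6% in these data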;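 further: 0% = Hyamine 1622 control at 20 µM and 100% = untreated cell control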
PTEN del growth = growth suppression of PTEN-null HCT116, primary screen, cell-based, CellTiter-Glo | HCT116 PTEN-null viability, 60 h; stronger effect = lower value | viability, % at 10 µM | 1.2% of 140,000 active | AID 827, 2007;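 active means viability at or below a set limit, 4 SD under the median of all tested compounds, cut at about 3.7% in these data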;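 further: PTEN knockout HCT116 line with beta catenin targeted HCT116 as companion control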
H69AR growth 86K = proliferation blockers of H69AR lung cancer cells, primary screen, cell-based, human, 86K library | H69AR lung tumor viability, ATP luminescence, 72 h; stronger effect = lower value | viability, % at 10 µM | 6% of 85,000 active;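 active means viability at or below 40%; inactive means viability above 40%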;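 further: multidrug resistant small cell line overexpressing MRP-1 efflux transporter; 100% = mean luminescence of untreated control wells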
Fibroblast inh = antiproliferative effect on LL 47 fibroblasts – human, LL 47 cells, CellTiter-Glo luminescence, primary screen. LL 47 human lung fibroblast viability, ATP luminescence; stronger effect = lower value. viability, % at 10 µM. 1.1% of 85,000 active. AID 719, 2007;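 active means viability at or below 50% in the single dose screen; inactive means viability above 50%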;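 further: compound exposure lasted 72 h before the ATP readout; 100% = median luminescence of untreated cell-only wells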
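Test system: LL 47 human lung fibroblasts; Quantity: 1,150 cells/well; Buffer or medium: IMEM plus 15% FBS; Dosing: tenfold compound dosing solution, DMSO at 0.1%; Timing: overnight cell rest, 72 h compound treatment at 37 °C; Detection: ATP-based CellTiter-Glo luminescent readout; Read-out basis: viability percentage against median untreated-cell control; Controls: cell-only wells, no compound.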
HUVEC inhibit = inhibitors of HUVEC proliferation, primary screen, cell-based, 384-well. viability, % at 10 µM (by protocol). AID 648, 2007. CellTiter-Glo luminescence, 72 h; stronger effect = lower value. 1.1% of 86,000 active;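 active means viability at or below 30%; inactive means viability above 30%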;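 further: 100% = median luminescence of DMSO-only cell control wells on each plate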
* = called active by the depositor; · = no result shown.

SMILES | HCT116 bCat-KO | PTEN del growth | H69AR growth 86K | Fibroblast inh | HUVEC inhibit
CCCCCCc1cc2cc(S(=O)(=O)c3ccc(F)c(Cl)c3)c(=O)oc2cc1O | 2.9* | 3.1* | · | · | ·
N#Cc1c(N2CCCC(O)C2)nc(N)c2c(N)nc3c(c12)CC(=O)N3C12CC3CC(CC(C3)C1)C2 (stereo not drawn) | 13 | 18 | 3.3* | 65 | 16*
COn1c(C)c(C(C)=O)c2c3no[n+]([O-])c3ccc21 | 98 | 103 | · | · | ·
COc1ccc(C(C)(C)C)cc1NC(=S)NCCN1CCOCC1 | 93 | 90 | · | · | ·
COc1cc(C(=O)Nc2cccc3cccnc23)cc(OC)c1OC | 83 | 77 | 71 | 96 | 90
O=C(NNC(=O)c1cccs1)c1ccc(Cl)c(Cl)c1 | 92 | 87 | · | · | ·
COc1ccc(-c2nn(-c3ccccc3)cc2/C=N/NC(=O)c2ccc(Br)o2)cc1 | 5.0* | 6 | · | · | ·
O=c1c(Cl)c(Cl)cnn1-c1ccccc1 | 0.9* | 0.9* | · | · | ·
Cc1cc(Cl)c(OCCCNCc2ccccc2)c(Br)c1 | 1.5* | 1.2* | · | · | ·
Cc1n[nH]c(C)c1S(=O)(=O)N1CCN(C2CCCCC2)CC1 | 95 | 91 | 99 | 108 | 103
Brc1ccc2[nH]c3c(N4CCc5ccccc5C4)ncnc3c2c1 | 22 | 18 | 6.3* | 78 | 55
CCC(NC(=O)N(Cc1ccccc1)Cc1ccc2c(c1)OCO2)(C(F)(F)F)C(F)(F)F | 92 | 90 | 37* | 99 | 85
COc1ccc(OCCn2nnc(-c3ccc(Cl)cc3)n2)cc1 | 96 | 99 | · | · | ·
C=CC(=O)N1c2ccccc2Sc2ccc(NC(=O)OCC)cc21 | 73 | 78 | 26* | 68 | 46
CCN1/C(=C/c2ccc3ccccc3[n+]2CC)C=Cc2ccccc21 | 1.8* | 1.5* | 2.2* | 18* | 45
Cc1ccc(-c2c(=O)n(OCc3ccccn3)c3ccccc3[n+]2[O-])cc1 | 115 | 104 | · | · | ·
COc1ccc(C2c3c(oc4ccccc4c3=O)C(=O)N2c2ccccn2)cc1 (stereo not drawn) | 74 | 74 | 78 | 88 | 99
CS(=O)(=O)CCC(C(=O)OCc1ccc(Cl)cc1)N1C(=O)c2ccccc2C1=O (stereo not drawn) | 92 | 109 | · | · | ·
C=C(C)C1Cc2c(C)nn(-c3nc(C)cc(C)n3)c2C1 (stereo not drawn) | 69 | 68 | 3.2* | 88 | 92
CCOC(=O)c1[nH]c(C)c(C(=O)c2ccc(C)cc2)c1C | 14 | · | 29* | 46* | 41
O=C1CC(Sc2nnc(-c3ccccc3O)o2)C(=O)N1c1ccccc1 (stereo not drawn) | 98 | 89 | 1.7* | 2.4* | 96
Oc1ccccc1-c1nc(NCc2ccco2)c2ccccc2n1 | 38 | 35 | 36* | 74 | 47
[N-]=[N+]=NC1C[C@H](n2ccc(=O)[nH]c2=O)O[C@@H]1CO (stereo partly drawn) | 1.1* | 1.0* | · | · | ·
CCOC(=O)c1cc(-c2ccccc2)nc2c1c(C)nn2-c1ccccn1 | 54 | 38 | 45 | 66 | 77
Cc1ccc(S(=O)(=O)Nc2cccc(-c3cn4ccsc4n3)c2)cc1 | 40 | 33 | 30* | 88 | 70
SMILES | HCT116 bCat-KO | PTEN del growth | H69AR growth 86K | Fibroblast inh | HUVEC inhibit
CCOc1ccc(Br)cc1C1C(C(=O)OC)=C(N)Oc2cc(N(C)C)ccc21 (stereo not drawn) | 17 | 14 | 25* | 57 | 46
Cc1cc(/C=N/n2cnnc2)c(C)n1-c1ccc(OCc2ccc(Cl)cc2)cc1 | 5.3* | 6 | 5.8* | 82 | 64
C(=N\Nc1ncnc2sc3c(c12)CCC3)/c1cccs1 | 2.1* | 2.5* | · | · | ·
CCCC(=O)Nc1ccc(C(=O)N/N=C/c2ccc([N+](=O)[O-])o2)cc1 | 2.7* | 1.9* | · | · | ·
CC(=O)NC(c1cccs1)c1cc([N+](=O)[O-])c2cccnc2c1O (stereo not drawn) | 5.6* | 3.8* | · | · | ·
CN(c1ccccc1C(=O)O)S(C)(=O)=O | 101 | 109 | 93 | 101 | 101
COc1cc(NC(=O)Cn2nnc(-c3ccccc3N)n2)cc(OC)c1 | 97 | 91 | 30* | 97 | 95
OC(CN1c2ccccc2Sc2ccccc21)Cn1nnc2ccccc21 (stereo not drawn) | 7 | 2.5* | 25* | 90 | 60
COc1ccc2[nH]c(=O)c(CN(C)C(=O)c3ccncc3)cc2c1 | 108 | 106 | 94 | 97 | 89
CCN1C(=O)c2cccc3c(NC(=O)c4ccc(OC)c(OC)c4)ccc1c23 | 93 | 96 | 59 | 96 | 74
Cc1cccc(NC(=O)/C=C/c2ccc([N+](=O)[O-])s2)c1 | 2.8* | 1.1* | · | · | ·
C[C@]12CC[C@@H]3c4ccc(OC(=O)c5ccccc5)cc4CC[C@H]3[C@@H]1CC[C@@H]2O | 47 | 44 | 26* | 93 | 55
O=C(NC(c1ccc(Cl)cc1)c1c(O)ccc2ccccc12)c1ccccc1 (stereo not drawn) | 1.1* | 0.6* | · | · | ·
CCOC(=O)CSC1=C(C#N)C(c2ccccc2OC)CC(=O)N1 (stereo not drawn) | 31 | 35 | 25* | 76 | 66
CC(C)(C)NC(=O)CSc1nc2ccc(NC(=O)CSc3nnc(N)s3)cc2s1 | 71 | 74 | · | · | ·
CCc1ccc2c(c1)/C(=N/N(C)C(=S)NC)C(=O)N2 | 51 | 78 | · | · | ·
CCOC(=O)c1c(C)[nH]c(C(=O)OCC(=O)Nc2cc(Cl)ccc2OC)c1C | 10 | 12 | 2.6* | 66 | 65
Brc1ccccc1Cn1c(-c2cscn2)nc2ccccc21 | 63 | 67 | 83 | 90 | 107
CCN(CCNC(=O)C1CCN(c2nnc(-n3cccc3)s2)CC1)c1ccccc1 | 85 | 86 | · | · | ·
CCN(CC)S(=O)(=O)c1cccc(-c2nnc(SCCCC(=O)c3ccccc3)o2)c1 | 69 | 74 | 32* | 105 | 85
Cn1c(=O)c(NCCO)c2c3c(cccc31)C(=O)c1ccccc1-2 | 92 | 92 | 55 | 100 | 46
CN1CCc2c(sc3c2C(=O)NC(c2cccs2)N3)C1 (stereo not drawn) | 90 | 92 | 97 | 121 | 94
O=C1COc2ccc(C(=O)c3ccccc3C(=O)NCc3ccco3)cc2N1 | 99 | 102 | 73 | 100 | 108
CCOc1cccc(-c2nnc3sc(C4CCCCC4)nn23)c1 | 6.1* | 8 | 44 | 96 | 71
O=C(NCCCO)C(=O)NCCc1ccc(Cl)cc1 | 105 | 96 | · | · | ·
SMILES | HCT116 bCat-KO | PTEN del growth | H69AR growth 86K | Fibroblast inh | HUVEC inhibit
Cc1ccccc1-n1c(SCC(=O)c2cc(C)n(C)c2C)nnc1-c1cccnc1 | 99 | 109 | 39* | 99 | 110
O=C(NCCc1ccccc1)c1cccc([N+](=O)[O-])c1 | 87 | 98 | · | · | ·
COc1ccc(C2c3ccc4ccccc4c3Oc3ncn(Cc4ccco4)c(=N)c32)cc1OC (stereo not drawn) | 1.7* | 0.9* | · | · | ·
CCOc1ccc(/C=C/C2=Cc3c(sc(NC(=O)CSc4n[nH]c(N)n4)c3C#N)C(C)(C)C2)cc1 | 28 | 20 | 1.8* | 48* | 3.6*
CN(Cc1ccccc1)C(=O)CCSc1nc(-c2ccc3c(c2)OCO3)cc(C(F)(F)F)n1 | 69 | 62 | 77 | 105 | 95
Cc1cc(NCCCn2ccnc2)n2nc(C)c(-c3ccc(Cl)cc3)c2n1 | 5.5* | 4 | 1.1* | 15* | 2.3*
